Measured values published in ChEMBL document CHEMBL3632558, “Synthesis, antimycobacterial and antibacterial activity of l-[(1R,2S)-2-fluorocyclopropyl]naphthyridone derivatives containing an oxime-functionalized pyrrolidine moiety” (2015).
Values after ≈ are worked out from the molar mass of the structure shown.

Columns and labels:
Format in all cases: functional
Enterococcus faecium [1] = test: Antibacterial activity against Enterococcus faecium 14-6 after 18 to 24 hrs
Summary of the method: (§1)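 MIC by standard NCCLS reference procedure (M100-S11); lowest concentration of compound inhibiting visible bacterial growth after incubation at 35 °C for 18–24 h, read as complete inhibition of growth. Ciprofloxacin, levofloxacin and moxifloxacin run alongside as reference agents.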

Enterococcus faecium [2] = test: Antibacterial activity against Enterococcus faecium 14-2 after 18 to 24 hrs; summary of the method: as §1
Staphylococcus aureus [3] = test: Antibacterial activity against methicillin-sensitive Staphylococcus aureus 14-4 after 18 to 24 hrs; summary of the method: as §1
Staphylococcus aureus [4] = test: Antibacterial activity against methicillin-sensitive Staphylococcus aureus 14-3 after 18 to 24 hrs; summary of the method: as §1
Klebsiella pneumoniae [5] = test: Antibacterial activity against ESBL-positive Klebsiella pneumoniae 14-17 after 18 to 24 hrs; summary of the method: as §1
Klebsiella pneumoniae [6] = test: Antibacterial activity against ESBL-positive Klebsiella pneumoniae 14-19 after 18 to 24 hrs; summary of the method: as §1
Pseudomonas aeruginosa [7] = test: Antibacterial activity against Pseudomonas aeruginosa 14-9 after 18 to 24 hrs; summary of the method: as §1
[8] = tested on: Staphylococcus epidermidis; test: Antibacterial activity against methicillin-sensitive Staphylococcus epidermidis 14-2 after 18 to 24 hrs; summary of the method: as §1
[9] = tested on: Staphylococcus epidermidis; test: Antibacterial activity against methicillin-resistant Staphylococcus epidermidis 14-39 after 18 to 24 hrs
Pseudomonas aeruginosa [10] = test: Antibacterial activity against Pseudomonas aeruginosa 14-16 after 18 to 24 hrs; summary of the method: as §1
[11] = tested on: Staphylococcus epidermidis; test: Antibacterial activity against methicillin-resistant Staphylococcus epidermidis 14-22 after 18 to 24 hrs
Escherichia coli [12] = test: Antibacterial activity against ESBL-positive Escherichia coli 14-1 after 18 to 24 hrs; summary of the method: as §1
Klebsiella pneumoniae [13] = test: Antibacterial activity against Klebsiella pneumoniae 14-3 after 18 to 24 hrs; summary of the method: as §1
Enterococcus faecium [14] = test: Antibacterial activity against Enterococcus faecium 14-5 after 18 to 24 hrs; summary of the method: as §1
Escherichia coli [15] = test: Antibacterial activity against Escherichia coli 14-2 after 18 to 24 hrs; summary of the method: as §1
Enterococcus faecalis [16] = test: Antibacterial activity against Enterococcus faecalis 14-1 after 18 to 24 hrs; summary of the method: as §1
Staphylococcus aureus [17] = test: Antibacterial activity against methicillin-sensitive Staphylococcus aureus 14-2 after 18 to 24 hrs; summary of the method: as §1
Enterococcus faecium [18] = test: Antibacterial activity against Enterococcus faecium 14-1 after 18 to 24 hrs; summary of the method: as §1
Pseudomonas aeruginosa [19] = test: Antibacterial activity against Pseudomonas aeruginosa ATCC 27853 after 18 to 24 hrs; summary of the method: as §1
Escherichia coli [20] = test: Antibacterial activity against Escherichia coli 14-1 after 18 to 24 hrs; summary of the method: as §1
Klebsiella pneumoniae [21] = test: Antibacterial activity against ESBL-positive Klebsiella pneumoniae 14-18 after 18 to 24 hrs; summary of the method: as §1
Pseudomonas aeruginosa [22] = test: Antibacterial activity against Pseudomonas aeruginosa 14-19 after 18 to 24 hrs; summary of the method: as §1
Escherichia coli [23] = test: Antibacterial activity against ESBL-positive Escherichia coli 14-2 after 18 to 24 hrs; summary of the method: as §1
Staphylococcus aureus [24] = test: Antibacterial activity against methicillin-resistant Staphylococcus aureus 14-4 after 18 to 24 hrs
Staphylococcus aureus [25] = test: Antibacterial activity against Staphylococcus aureus CMCC 26003 after 18 to 24 hrs; summary of the method: as §1
Staphylococcus aureus [26] = test: Antibacterial activity against methicillin-sensitive Staphylococcus aureus 14-1 after 18 to 24 hrs; summary of the method: as §1
Klebsiella pneumoniae [27] = test: Antibacterial activity against Klebsiella pneumoniae 14-4 after 18 to 24 hrs; summary of the method: as §1
Pseudomonas aeruginosa [28] = test: Antibacterial activity against Pseudomonas aeruginosa 14-15 after 18 to 24 hrs; summary of the method: as §1
[29] = tested on: Mycobacterium tuberculosis; test: Antimycobacterial activity against Mycobacterium tuberculosis H37Rv ATCC 27294 by alamar blue assay
Summary of the method: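 Microplate Alamar Blue Assay; MIC is the lowest concentration giving ≥90% reduction in fluorescence relative to the mean of replicate bacterium-only controls. MDR strain 6133 is resistant to isoniazid and rifampicin.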

Klebsiella pneumoniae [30] = test: Antibacterial activity against Klebsiella pneumoniae 14-1 after 18 to 24 hrs; summary of the method: as §1
Klebsiella pneumoniae [31] = test: Antibacterial activity against Klebsiella pneumoniae 14-2 after 18 to 24 hrs; summary of the method: as §1
[32] = tested on: Staphylococcus epidermidis; test: Antibacterial activity against methicillin-resistant Staphylococcus epidermidis 14-37 after 18 to 24 hrs
Enterococcus faecalis [33] = test: Antibacterial activity against Enterococcus faecalis 14-2 after 18 to 24 hrs; summary of the method: as §1
[34] = tested on: Staphylococcus epidermidis; test: Antibacterial activity against methicillin-resistant Staphylococcus epidermidis 14-21 after 18 to 24 hrs
Pseudomonas aeruginosa [35] = test: Antibacterial activity against Pseudomonas aeruginosa 14-14 after 18 to 24 hrs; summary of the method: as §1
Streptococcus pneumoniae = test: Antibacterial activity against Streptococcus pneumoniae ATCC 19615 after 18 to 24 hrs; summary of the method: as §1
Staphylococcus aureus [36] = test: Antibacterial activity against methicillin-resistant Staphylococcus aureus 14-5 after 18 to 24 hrs
Escherichia coli [37] = test: Antibacterial activity against Escherichia coli ATCC 25922 after 18 to 24 hrs; summary of the method: as §1

SMILES	MIC (Enterococcus faecium [1]) [µg/mL]	MIC (Enterococcus faecium [2]) [µg/mL]	MIC (Staphylococcus aureus [3]) [µg/mL]	MIC (Staphylococcus aureus [4]) [µg/mL]	MIC (Klebsiella pneumoniae [5]) [µg/mL]	MIC (Klebsiella pneumoniae [6]) [µg/mL]	MIC (Pseudomonas aeruginosa [7]) [µg/mL]	MIC [8] [µg/mL]	MIC [9] [µg/mL]	MIC (Pseudomonas aeruginosa [10]) [µg/mL]	MIC [11] [µg/mL]	MIC (Escherichia coli [12]) [µg/mL]	MIC (Klebsiella pneumoniae [13]) [µg/mL]	MIC (Enterococcus faecium [14]) [µg/mL]	MIC (Escherichia coli [15]) [µg/mL]	MIC (Enterococcus faecalis [16]) [µg/mL]	MIC (Staphylococcus aureus [17]) [µg/mL]	MIC (Enterococcus faecium [18]) [µg/mL]	MIC (Pseudomonas aeruginosa [19]) [µg/mL]	MIC (Escherichia coli [20]) [µg/mL]	also measured
CCO/N=C1\CN(c2nc3c(cc2F)c(=O)c(C(=O)O)cn3[C@@H]2C[C@@H]2F)CC1(C)N (stereo partly specified)	> 128	> 128	1 (≈ 2.37 µM)	0.5 (≈ 1.19 µM)	32 (≈ 75.9 µM)	128 (≈ 304 µM)	16 (≈ 38 µM)	> 128	128 (≈ 304 µM)	32 (≈ 75.9 µM)	32 (≈ 75.9 µM)	32 (≈ 75.9 µM)	128 (≈ 304 µM)	> 128	> 128	128 (≈ 304 µM)	0.25 (≈ 0.593 µM)	> 128	16 (≈ 38 µM)	> 128	MIC (Klebsiella pneumoniae [21]): 32 µg/mL (≈ 75.9 µM); MIC (Pseudomonas aeruginosa [22]): 64 µg/mL (≈ 152 µM); MIC (Escherichia coli [23]): > 128 µg/mL; MIC (Staphylococcus aureus [24]): 64 µg/mL (≈ 152 µM); MIC (Staphylococcus aureus [25]): 0.25 µg/mL (≈ 0.593 µM); MIC (Staphylococcus aureus [26]): 64 µg/mL (≈ 152 µM); MIC (Klebsiella pneumoniae [27]): > 128 µg/mL; MIC (Pseudomonas aeruginosa [28]): 32 µg/mL (≈ 75.9 µM); MIC90 [29]: 0.42 µg/mL (≈ 0.997 µM); MIC (Klebsiella pneumoniae [30]): 128 µg/mL (≈ 304 µM); MIC (Klebsiella pneumoniae [31]): > 128 µg/mL; MIC [32]: 32 µg/mL (≈ 75.9 µM); MIC (Enterococcus faecalis [33]): 2 µg/mL (≈ 4.75 µM); MIC [34]: 64 µg/mL (≈ 152 µM); MIC (Pseudomonas aeruginosa [35]): 32 µg/mL (≈ 75.9 µM); MIC (Streptococcus pneumoniae): 0.25 µg/mL (≈ 0.593 µM); MIC (Staphylococcus aureus [36]): 128 µg/mL (≈ 304 µM); MIC (Escherichia coli [37]): 1 µg/mL (≈ 2.37 µM)
NCC1CN(c2nc3c(cc2F)c(=O)c(C(=O)O)cn3[C@@H]2C[C@@H]2F)C/C1=N\OCc1ccc(F)cc1 (stereo partly specified)	8 (≈ 16 µM)	2 (≈ 3.99 µM)	< 0.008	< 0.008	8 (≈ 16 µM)	64 (≈ 128 µM)	8 (≈ 16 µM)	64 (≈ 128 µM)	16 (≈ 31.9 µM)	16 (≈ 31.9 µM)	8 (≈ 16 µM)	8 (≈ 16 µM)	64 (≈ 128 µM)	8 (≈ 16 µM)	64 (≈ 128 µM)	64 (≈ 128 µM)	< 0.008	1 (≈ 1.99 µM)	4 (≈ 7.98 µM)	64 (≈ 128 µM)	MIC (Klebsiella pneumoniae [21]): 16 µg/mL (≈ 31.9 µM); MIC (Pseudomonas aeruginosa [22]): 16 µg/mL (≈ 31.9 µM); MIC (Escherichia coli [23]): 64 µg/mL (≈ 128 µM); MIC (Staphylococcus aureus [24]): 32 µg/mL (≈ 63.8 µM); MIC (Staphylococcus aureus [25]): < 0.008 µg/mL; MIC (Staphylococcus aureus [26]): 4 µg/mL (≈ 7.98 µM); MIC (Klebsiella pneumoniae [27]): 128 µg/mL (≈ 255 µM); MIC (Pseudomonas aeruginosa [28]): 16 µg/mL (≈ 31.9 µM); MIC90 [29]: < 0.25 µg/mL; MIC (Klebsiella pneumoniae [30]): 64 µg/mL (≈ 128 µM); MIC (Klebsiella pneumoniae [31]): > 128 µg/mL; MIC [32]: 8 µg/mL (≈ 16 µM); MIC (Enterococcus faecalis [33]): < 0.008 µg/mL; MIC [34]: 8 µg/mL (≈ 16 µM); MIC (Pseudomonas aeruginosa [35]): 16 µg/mL (≈ 31.9 µM); MIC (Streptococcus pneumoniae): 0.03 µg/mL (≈ 0.0598 µM); MIC (Staphylococcus aureus [36]): 16 µg/mL (≈ 31.9 µM); MIC (Escherichia coli [37]): < 0.008 µg/mL
